Compound activity (PubChem BioAssay)
Shown are actives, neighbours in structure and some others; about 1.6% of the full set was active somewhere.
MBD2 inh = inhibitors of MBD2 binding to methylated DNA, primary screen, biochemical, TR-FRET, DNA-binding domain, human; MBD2 binding to methylated oligonucleotide; inhibition, % at 4.4 µM; actives 0.31% (n = 370,000); AID 686964, 2013; in the data active = inhibition above about 13%
Target sequence (Q9UBB5 whole entry, looked up, the tested form may be a part): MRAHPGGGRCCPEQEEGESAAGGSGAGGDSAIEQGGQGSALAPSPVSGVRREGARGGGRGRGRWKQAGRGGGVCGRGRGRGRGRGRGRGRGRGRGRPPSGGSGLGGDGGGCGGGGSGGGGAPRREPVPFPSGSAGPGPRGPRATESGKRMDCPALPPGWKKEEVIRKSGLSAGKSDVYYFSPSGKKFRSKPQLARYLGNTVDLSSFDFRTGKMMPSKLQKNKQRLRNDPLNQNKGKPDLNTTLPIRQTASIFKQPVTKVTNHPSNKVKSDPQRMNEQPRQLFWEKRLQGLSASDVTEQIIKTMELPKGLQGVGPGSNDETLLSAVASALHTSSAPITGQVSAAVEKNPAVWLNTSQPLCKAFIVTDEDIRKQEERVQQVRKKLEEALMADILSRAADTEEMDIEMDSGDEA
TDP2 inh = human TDP2 enzyme inhibitors, primary screen, biochemical, epi absorbance, recombinant enzyme | Tyrosyl-DNA phosphodiesterase 2 (Homo sapiens), O95551 | AID 720702, 2013 | actives 0.34% (n = 370,000) | inhibition, % at 12.8 µM | T5PNP hydrolysis, p-nitrophenol absorbance 415 nm;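 active = inhibition above the mean of all tested compounds plus 3 SD, set per campaign, cut at about 25% in these data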
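test system = human TDP2 enzyme | input = TDP2 enzyme at 120 nM final | medium = 50 mM Tris-HCl pH 7.5 with Mg2+, KCl, DTT, BSA | also added = T5PNP substrate, 5 mM | times = 2 h at 37 °C | technique = epi absorbance | benchmarks = high control without enzyme, low control DMSO plus TDP2 | replication = each compound tested once, singlicate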
UHRF1 MBD2 ctr = UHRF1 methylated DNA binding inhibitors, primary screen, counter-screen for MBD2 inhibitor project, biochemical, TR-FRET, human UHRF1, single concentration; UHRF1 binding to methylated oligo; AID 687016, 2013; actives 0.75% (n = 370,000); inhibition, % at 4.4 µM;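 also: UHRF1 SRA domain binding a hemimethylated CpG hairpin DNA probe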
LEDGF integ inh = blockers of LEDGF/p75-dependent integrase strand transfer – biochemical, TR-FRET, high throughput, primary screen. inhibition, % at 3.7 µM. actives 0.64% (n = 370,000). HIV-1 integrase (with human LEDGF/p75). TR-FRET IN-LEDGF/p75 DNA integration, Eu/Cy5;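 active = inhibition above the screen-wide mean plus 3 SD, cut at about 13% in these data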;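 also: signal is the Cy5 over europium emission ratio at 671 and 618 nm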
UHRF1 ctr MBD2 = UHRF1 methylated DNA binding inhibitors, counter-screen for MBD2 inhibitor project, biochemical, TR-FRET, human UHRF1. shares compounds with MBD2 inh. UHRF1 binding to methylated oligonucleotide. inhibition, % at 4.4 µM. actives 25% (n = 1,000). AID 720530, 2013;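 also: UHRF1 SRA domain binding a labeled hemimethylated CpG hairpin DNA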
MBD2 DBD conf = inhibitors of MBD2 binding to methylated DNA, confirmation, biochemical, TR-FRET, DNA-binding domain, human. actives 26% (n = 1,000). TR-FRET MBD2-DBD binding to methylated oligonucleotide. shares compounds with MBD2 inh. inhibition, % at 4.4 µM; in the data active = inhibition above about 14%
A number is an active result. Rule as the data show it, unless noted: active = inhibition above about 21%; inactive = the rest.

How did CCOCc1nnc(NC(C)=O)s1 do in these assays?
MBD2 inh: inactive; TDP2 inh: inactive; UHRF1 MBD2 ctr: inactive; LEDGF integ inh: inactive

What do the screens show for `O=c1oc(-c2ccccc2)nc2sc3c(c12)CCC3`?
MBD2 inh: 18.4; TDP2 inh: inactive; UHRF1 MBD2 ctr: 45.7; LEDGF integ inh: inactive; UHRF1 ctr MBD2: 25.9; MBD2 DBD conf: 15.1

Results for COCCn1c(N)c(N(Cc2ccccc2)C(=O)c2ccc3ccccc3c2)c(=O)[nH]c1=O ?
MBD2 inh: 13; TDP2 inh: inactive; UHRF1 MBD2 ctr: 26; LEDGF integ inh: inactive; UHRF1 ctr MBD2: inactive; MBD2 DBD conf: inactive

Results for N=C1C(=O)OCC1c1ccccc1NC(=O)Nc1ccccc1 (stereo not drawn) ?
MBD2 inh: inactive; TDP2 inh: inactive; UHRF1 MBD2 ctr: inactive; LEDGF integ inh: inactive

What do the screens show for `C[C@@H]1CCC2[C@](C)(CO)[C@@H](O)CC[C@]2(C)[C@@]12CCC(CO)(CCO)O2` (stereo partly drawn)?
MBD2 inh: 25; TDP2 inh: inactive; UHRF1 MBD2 ctr: inactive; LEDGF integ inh: inactive; UHRF1 ctr MBD2: inactive; MBD2 DBD conf: inactive

What do the screens show for `COCCCNC(=O)CCc1c(C)c2cc3c(C)coc3cc2oc1=O`?
MBD2 inh: 13; TDP2 inh: inactive; UHRF1 MBD2 ctr: inactive; LEDGF integ inh: inactive; UHRF1 ctr MBD2: inactive; MBD2 DBD conf: inactive

Results for CC1(C)C=C2C(N(Cc3ccc4c(c3)OCO4)C(=N)N2C(=O)OCc2ccccc2)n2c(=O)n(-c3ccccc3)c(=O)n21 (stereo not drawn) ?
MBD2 inh: inactive; TDP2 inh: inactive; UHRF1 MBD2 ctr: inactive; LEDGF integ inh: inactive

Results for C=CCOc1ccc(/C=C2\SC(=S)N(NS(=O)(=O)c3ccc(C)cc3)C2=O)cc1 ?
MBD2 inh: 14; TDP2 inh: inactive; UHRF1 MBD2 ctr: 23; LEDGF integ inh: inactive; UHRF1 ctr MBD2: inactive; MBD2 DBD conf: inactive

Results for Cc1ccc(C)c(NC(=O)CNS(=O)(=O)c2ccc3[nH]c(=O)oc3c2)c1 ?
MBD2 inh: inactive; TDP2 inh: inactive; UHRF1 MBD2 ctr: inactive; LEDGF integ inh: inactive

Results for Cc1nc2ccc(C(=O)Nc3ccccc3Cl)cc2s1 ?
MBD2 inh: 20; TDP2 inh: inactive; UHRF1 MBD2 ctr: inactive; LEDGF integ inh: inactive; UHRF1 ctr MBD2: inactive; MBD2 DBD conf: inactive

What do the screens show for `CC(C)C(=O)N[C@H]1[C@H](O)CCC[C@]12C(=O)N(Cc1ccccc1)c1ccccc12`?
MBD2 inh: inactive; TDP2 inh: inactive; UHRF1 MBD2 ctr: inactive; LEDGF integ inh: inactive

Results for Cc1cc(NC(=O)Cc2cccs2)no1 ?
MBD2 inh: 16; TDP2 inh: inactive; UHRF1 MBD2 ctr: 29; LEDGF integ inh: inactive; UHRF1 ctr MBD2: 25; MBD2 DBD conf: 19

What do the screens show for `O=S1(=O)CC(N2CCN(CCO)CC2)CN1Cc1cn(Cc2ccc(C(F)(F)F)cc2)nn1` (stereo not drawn)?
MBD2 inh: 14.2; TDP2 inh: inactive; UHRF1 MBD2 ctr: inactive; LEDGF integ inh: inactive; UHRF1 ctr MBD2: inactive; MBD2 DBD conf: inactive

Results for CN1CCC(N2CCN(C3CN(Cc4cn(Cc5cccc(C(F)(F)F)c5)nn4)S(=O)(=O)C3)CC2)CC1 (stereo not drawn) ?
MBD2 inh: 14.5; TDP2 inh: inactive; UHRF1 MBD2 ctr: 22.7; LEDGF integ inh: inactive; UHRF1 ctr MBD2: inactive; MBD2 DBD conf: inactive

Results for Cc1cnc(NC(=O)c2cc(-c3ccccc3)nn2-c2ccccc2)s1 ?
MBD2 inh: 25.1; TDP2 inh: inactive; UHRF1 MBD2 ctr: inactive; LEDGF integ inh: inactive; UHRF1 ctr MBD2: inactive; MBD2 DBD conf: inactive

What do the screens show for `COC(=O)C1CN(Cc2cn(Cc3ccccc3)nn2)CCS(=O)(=O)N1Cc1ccc(F)cc1` (stereo not drawn)?
MBD2 inh: inactive; TDP2 inh: inactive; UHRF1 MBD2 ctr: inactive; LEDGF integ inh: inactive

How did CCOCC(=O)Nc1cc(C(F)(F)F)ccc1Oc1cccc(Br)c1 do in these assays?
MBD2 inh: inactive; TDP2 inh: inactive; UHRF1 MBD2 ctr: inactive; LEDGF integ inh: inactive

What do the screens show for `CCn1c(=O)c(C(=O)CN2CCN(Cc3ccc4c(c3)OCO4)CC2)c(N)n(Cc2ccccc2)c1=O`?
MBD2 inh: inactive; TDP2 inh: inactive; UHRF1 MBD2 ctr: inactive; LEDGF integ inh: inactive

How did CCOC(=O)CSc1nc(C(C)C)nc2sc(C)c(C)c12 do in these assays?
MBD2 inh: 45.5; TDP2 inh: inactive; UHRF1 MBD2 ctr: inactive; LEDGF integ inh: inactive; UHRF1 ctr MBD2: inactive; MBD2 DBD conf: inactive

Results for CCOc1ccc(NC(=O)CN2CCCC2c2cccs2)cc1S(=O)(=O)N1CCCC1 (stereo not drawn) ?
MBD2 inh: 42; TDP2 inh: inactive; UHRF1 MBD2 ctr: inactive; LEDGF integ inh: inactive; UHRF1 ctr MBD2: inactive; MBD2 DBD conf: inactive

What do the screens show for `CN(Cc1cn(Cc2cccc(Cl)c2)nn1)C1CN(Cc2cn(Cc3cccc(Cl)c3)nn2)S(=O)(=O)C1` (stereo not drawn)?
MBD2 inh: 14.4; TDP2 inh: inactive; UHRF1 MBD2 ctr: inactive; LEDGF integ inh: inactive; UHRF1 ctr MBD2: inactive; MBD2 DBD conf: inactive

How did C/C(=C/c1c[n+](Cc2ccc3c(c2)OCO3)c(N)[nH]1)Cn1[nH]c(=O)n(-c2ccccc2)c1=O do in these assays?
MBD2 inh: inactive; TDP2 inh: inactive; UHRF1 MBD2 ctr: inactive; LEDGF integ inh: inactive

How did COc1ccccc1NC=C1C(=O)OC(C)(C)OC1=O do in these assays?
MBD2 inh: inactive; TDP2 inh: inactive; UHRF1 MBD2 ctr: inactive; LEDGF integ inh: inactive

What do the screens show for `O=C(O)c1ccc2c(c1)C(=O)/C(=C\c1ccco1)C2=O`?
MBD2 inh: 28; TDP2 inh: inactive; UHRF1 MBD2 ctr: 88; LEDGF integ inh: 79; UHRF1 ctr MBD2: 38; MBD2 DBD conf: inactive

What do the screens show for `CC(C)C[C@@H]1COc2cc(Br)ccc2S(=O)(=O)N1Cc1cn(Cc2ccc(C(F)(F)F)cc2)nn1`?
MBD2 inh: inactive; TDP2 inh: inactive; UHRF1 MBD2 ctr: inactive; LEDGF integ inh: inactive

Results for COc1ccc2c(c1)CCCN2C(=O)C1CCCN(S(=O)(=O)c2cccc3ccccc23)C1 (stereo not drawn) ?
MBD2 inh: inactive; TDP2 inh: inactive; UHRF1 MBD2 ctr: inactive; LEDGF integ inh: inactive

How did Cc1ccc(C(=O)NCc2ccc3c(c2)OCO3)c(Cl)c1 do in these assays?
MBD2 inh: 15; TDP2 inh: inactive; UHRF1 MBD2 ctr: 22; LEDGF integ inh: inactive; UHRF1 ctr MBD2: inactive; MBD2 DBD conf: inactive
